The text below walks through data of ChEMBL document CHEMBL2346499, “Small molecule modulators of Wnt/β-catenin signaling” (Bioorg Med Chem Lett, 2013).

Calls of active or inactive are those of the source. The rule behind the calls is not given here.

Tested on in the first assay: not listed separately
Kind of assay: Induction of Wnt3A/beta-catenin signaling in HEK293 cells after 8 hrs by TOPflash reporter assay. The assay is classed as cell-based. Particulars: Homo sapiens. An outline of the steps: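 HEK293 cells carrying TOPflash reporter, treated with or without Wnt3A conditioned medium (5% as reference sample) plus compound at the indicated concentrations for 8 hrs; luciferase read as relative luciferase units; significance versus Wnt3A-only sample by t test.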
Turning to `O=C(Nc1ccc(NS(=O)(=O)c2ccc(Cl)cc2)cc1Cl)c1cc(Cl)ccc1O`, the Activity result was “Dose-dependent effect”.

In the next assay the target is Frizzled-1 (Homo sapiens) (UniProt Q9UP38). Kind of assay: Induction of internalization of Frizzled1-GFP (unknown origin) expressed in human U2OS cells at 12.5 uM after 6 hrs by confocal microscopy.
Frizzled-1 (Homo sapiens), sequence (Q9UP38 70-647 limits assumed): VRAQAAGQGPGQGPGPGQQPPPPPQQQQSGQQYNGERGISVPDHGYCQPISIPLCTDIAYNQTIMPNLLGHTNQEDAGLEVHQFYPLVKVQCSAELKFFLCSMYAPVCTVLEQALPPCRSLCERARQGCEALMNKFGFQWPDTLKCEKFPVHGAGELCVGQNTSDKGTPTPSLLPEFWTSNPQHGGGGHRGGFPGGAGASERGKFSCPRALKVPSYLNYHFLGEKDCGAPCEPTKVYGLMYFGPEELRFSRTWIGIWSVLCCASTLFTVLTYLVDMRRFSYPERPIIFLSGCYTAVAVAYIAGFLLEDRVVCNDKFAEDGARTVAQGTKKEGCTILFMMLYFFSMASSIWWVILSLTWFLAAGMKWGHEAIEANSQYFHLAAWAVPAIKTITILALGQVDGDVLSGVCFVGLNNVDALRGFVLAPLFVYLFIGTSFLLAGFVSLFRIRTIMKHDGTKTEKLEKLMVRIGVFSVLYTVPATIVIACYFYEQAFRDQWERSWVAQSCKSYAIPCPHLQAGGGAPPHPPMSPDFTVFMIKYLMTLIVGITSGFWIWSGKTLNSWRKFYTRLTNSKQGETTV
Conditions: not given
The assay is classed as cell-based.
On to `O=C(Nc1ccc([N+](=O)[O-])cc1Cl)c1cc(Br)ccc1O`, for which the result was Active.
For `O=C(Nc1ccc(NS(=O)(=O)c2ccc(Cl)cc2)cc1Cl)c1cc(Cl)ccc1O`, the result was inactive.
On to `O=C(Nc1ccc(Oc2ccc(Cl)cc2)c(Cl)c1)c1cc(I)cc(I)c1O`, for which the outcome was inactive.
`Cc1cc(C(C#N)c2ccc(Cl)cc2)c(Cl)cc1NC(=O)c1cc(I)cc(I)c1O` (stereo not given): the outcome was inactive.
Regarding `O=C(Nc1cccc([N+](=O)[O-])c1)c1cc(Cl)ccc1O`, the outcome was inactive.
As for `O=C(Nc1ccc([N+](=O)[O-])cc1)c1cc(Cl)ccc1O`, the result was Active.
`O=C(Nc1ccc([N+](=O)[O-])cc1Br)c1ccccc1O`: the result was Active.
Regarding `O=C(Nc1ccc([N+](=O)[O-])cc1Cl)c1cccc(Cl)c1`, the outcome was inactive.
`[N-]=[N+]=NCCOCCOCCOc1cc([N+](=O)[O-])ccc1NC(=O)c1cc(Cl)ccc1O`: the result was Active.
In the case of `O=C(Nc1ccc(Br)cc1)c1cc(Br)cc(Br)c1O`, the outcome was inactive.
Consider `O=C(Nc1ccccc1[N+](=O)[O-])c1cc(Cl)ccc1O`, for which the outcome was inactive.
Turning to `O=C(Nc1ccc([N+](=O)[O-])cc1Cl)c1ccccc1O`, the result was Active.
Consider `[N-]=[N+]=Nc1ccc(NC(=O)c2cc(Cl)ccc2O)c(Cl)c1`, for which the result was Active.
Consider `Nc1ccc(NC(=O)c2cc(Cl)ccc2O)c(Cl)c1`, for which the result was inactive.
On to `O=C(Nc1cc(Cl)cc(Cl)c1O)c1c(O)c(Cl)cc(Cl)c1Cl`, for which the outcome was inactive.
On the same count and under the same terms, to `COc1ccc(Cl)cc1C(=O)Nc1ccc([N+](=O)[O-])cc1Cl` belongs “inactive”; to `O=C(Nc1ccc([N+](=O)[O-])cc1)c1cc(Br)ccc1O`, “Active”; to `COc1cc([N+](=O)[O-])ccc1NC(=O)c1cc(Cl)ccc1O`, “Active”.
As to `O=C(Nc1ccc([N+](=O)[O-])cc1Cl)c1cc(Cl)ccc1O` [NICLOSAMIDE], the outcome was Active.
